The source made the active and inactive calls. The calls are words filed in the database; no cut-off is given here.
Legend:
[1] = test system: Enterovirus A71; assay: Antiviral activity against Enterovirus 71 TW/70902/08 clinical isolates incubated for 2 to 3 days; type: functional; conditions: Enterovirus A
[2] = (§1) Inhibition of full length recombinant His6-tagged PI4K3alpha (unknown origin) expressed in Sf9 insect cells assessed as residual activity at 100 uM using PI : PS as substrate in presence of [gamma-33P]-ATP by scintillation counting method relative to control; conditions: Homo sapiens
[3] = test system: Enterovirus A71; assay: Antiviral activity against Enterovirus 71 TW/2429/04 clinical isolates incubated for 2 to 3 days; type: functional; conditions: Enterovirus A
[4] = test system: Enterovirus A71; assay: Antiviral activity against Enterovirus 71 TW/1956/05 clinical isolates incubated for 2 to 3 days; type: functional; conditions: Enterovirus A
[5] = test system: Enterovirus A71; assay: Antiviral activity against Enterovirus 71 H08300 461#812 clinical isolates incubated for 2 to 3 days; type: functional; conditions: Enterovirus A
[6] = test system: Enterovirus A71; assay: Antiviral activity against Enterovirus 71 11316 clinical isolates incubated for 2 to 3 days; type: functional; conditions: Enterovirus A
[7] = Cytotoxicity against human RD cells after 2 to 3 days by MTS method; type: cell-based
How it was run: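 Uninfected RD cells, 20 000/well in 2% FCS medium, run in parallel with the antiviral assay. Three 8-step 1:5 dilution series from 100 μM, 2-3 days. Read-out by 5% MTS, 1.5 h at 37 °C, absorbance 498 nm, as % of untreated controls. CC50 is the 50% metabolic activity point, median of 3 curves.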

[8] = Selectivity index, ratio of CC50 for human RD cells assessed as change in cell morphology to EC50 for Enterovirus 71; type: toxicity; conditions: read-out: Ratio CC50/EC50
How it was run: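 SI is CC50/EC50. CC50 is from microscopically detected morphology change in uninfected RD cells and EC50 from the EV71 CPE-reduction assay in RD cells.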

[9] = test system: Coxsackievirus B3; assay: Antiviral activity against Coxsackievirus B3 after 2 to 3 days by cell based MTS assay; type: functional; conditions: Enterovirus B
[10] = test system: Echovirus E11; assay: Antiviral activity against Echovirus 11 after 2 to 3 days; type: functional; conditions: Enterovirus B
[11] = test system: rhinovirus B14; assay: Antiviral activity against Rhinovirus 14 after 2 to 3 days by cell based MTS assay; type: functional; conditions: Rhinovirus B; read-out: EC50
[12] = target: PI3-kinase p110-alpha/p85-alpha (Homo sapiens) (UniProt P27986+P42336); assay: as §1, with “recombinant human N-terminal” for “recombinant”, “PI3Kalpha (1 to 1068 residues)/full length human N-terminal myc-tagged P85alpha (1 to 724 residues)” for “PI4K3alpha (unknown origin)”
[13] = target: Proto-oncogene tyrosine-protein kinase Src (Homo sapiens) (UniProt P12931); assay: Inhibition of full-length recombinant human N-terminal GST-tagged SRC expressed in Escherichia coli assessed as residual activity at 100 uM using KVEKIGEGTYGVVYK-amide as substrate by ADP-Glo bioluminescence assay relative to control relative to control
Chain of Proto-oncogene tyrosine-protein kinase Src (Homo sapiens) (P12931 2-536 limits assumed): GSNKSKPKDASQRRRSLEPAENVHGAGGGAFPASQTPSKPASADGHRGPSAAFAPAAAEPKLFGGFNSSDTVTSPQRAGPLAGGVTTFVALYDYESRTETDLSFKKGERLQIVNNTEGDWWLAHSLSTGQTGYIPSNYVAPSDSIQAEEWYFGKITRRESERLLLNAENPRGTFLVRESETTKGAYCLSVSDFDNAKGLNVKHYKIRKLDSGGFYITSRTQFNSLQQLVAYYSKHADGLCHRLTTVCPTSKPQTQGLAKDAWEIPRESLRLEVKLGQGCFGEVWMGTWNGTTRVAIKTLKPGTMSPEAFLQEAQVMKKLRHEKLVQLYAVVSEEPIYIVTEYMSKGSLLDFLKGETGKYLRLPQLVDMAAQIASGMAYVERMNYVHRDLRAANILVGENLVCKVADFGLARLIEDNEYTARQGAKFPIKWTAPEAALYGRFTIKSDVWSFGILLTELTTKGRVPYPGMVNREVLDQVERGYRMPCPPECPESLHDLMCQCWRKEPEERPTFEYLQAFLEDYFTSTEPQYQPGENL
How it was run: (§2)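 Kinase reactions followed manufacturer's instructions with 10-50 ng enzyme, in 10 µL for 10 min at 30 °C; NP-40 or BSA added for some kinases. Compound at 100 µM. Residual activity is the mean of two independent replicates.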

[14] = target: Glycogen synthase kinase-3 beta (Homo sapiens) (UniProt P49841); assay: Inhibition of full-length recombinant human N-terminal GST-tagged GSK3beta expressed in baculovirus infected sf9 cells assessed as residual activity at 100 uM using YRRAAVPPSPSLSRHSSPHQ(pS)EDEEE as substrate by ADP-Glo bioluminescence assay relative to control relative to control
Chain of Glycogen synthase kinase-3 beta (Homo sapiens) (P49841 whole entry, looked up): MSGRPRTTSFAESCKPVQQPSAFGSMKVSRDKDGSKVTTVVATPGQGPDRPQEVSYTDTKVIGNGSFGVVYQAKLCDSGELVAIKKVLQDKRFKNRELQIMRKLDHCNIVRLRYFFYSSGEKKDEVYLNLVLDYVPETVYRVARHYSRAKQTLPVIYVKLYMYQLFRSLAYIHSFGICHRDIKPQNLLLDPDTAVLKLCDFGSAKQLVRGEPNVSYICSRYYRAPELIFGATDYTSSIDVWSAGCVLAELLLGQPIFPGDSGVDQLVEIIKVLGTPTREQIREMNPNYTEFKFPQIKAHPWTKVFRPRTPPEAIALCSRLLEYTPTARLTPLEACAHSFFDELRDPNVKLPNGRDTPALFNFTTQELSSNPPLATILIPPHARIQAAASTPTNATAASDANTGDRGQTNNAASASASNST
How it was run: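 Kinase run per the manufacturer's instructions with 10–50 ng enzyme in 10 μL at 30 °C for 10 min. NP-40 or BSA was added for some kinases. Compound was tested at 100 μM, with activity given as % residual. Values are the mean of two independent replicates.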

[15] = target: Tyrosine-protein kinase HCK (Homo sapiens) (UniProt P08631); assay: Inhibition of full-length recombinant human HCK assessed as residual activity at 100 uM using poly(Glu,Tyr)4:1 as substrate by ADP-Glo bioluminescence assay relative to control relative to control; how it was run: as §2
Chain of Tyrosine-protein kinase HCK (Homo sapiens) (P08631 2-526 limits assumed): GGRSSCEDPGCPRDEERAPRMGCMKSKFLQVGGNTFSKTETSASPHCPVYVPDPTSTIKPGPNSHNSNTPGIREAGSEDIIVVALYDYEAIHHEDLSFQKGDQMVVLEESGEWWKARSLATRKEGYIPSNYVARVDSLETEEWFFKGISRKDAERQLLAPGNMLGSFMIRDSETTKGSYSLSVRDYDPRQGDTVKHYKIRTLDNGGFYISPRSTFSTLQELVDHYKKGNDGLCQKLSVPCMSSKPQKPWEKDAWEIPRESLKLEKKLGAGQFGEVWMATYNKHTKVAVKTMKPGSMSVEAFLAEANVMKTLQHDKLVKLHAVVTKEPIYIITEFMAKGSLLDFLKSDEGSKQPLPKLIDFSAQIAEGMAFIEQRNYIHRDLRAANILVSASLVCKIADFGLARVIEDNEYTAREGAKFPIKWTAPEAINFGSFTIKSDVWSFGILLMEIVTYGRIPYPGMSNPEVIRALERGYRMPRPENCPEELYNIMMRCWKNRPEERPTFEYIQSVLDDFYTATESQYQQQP

[16] = target: Focal adhesion kinase 1 (Homo sapiens) (UniProt Q05397); assay: Inhibition of […] recombinant human FAK (393 to 698 residues) expressed in baculovirus infected sf9 cells assessed as residual activity at 100 uM using poly(Glu,Tyr)4:1 as substrate by ADP-Glo bioluminescence assay relative to control relative to control; how it was run: as §2
[17] = target: Dual specificity tyrosine-phosphorylation-regulated kinase 1A (Homo sapiens) (UniProt Q13627); assay: Inhibition of human DYRK1A assessed as residual activity at 100 uM by ADP-Glo bioluminescence assay relative to control relative to control; how it was run: as §2
[18] = target: Tyrosine-protein kinase ABL1 (Homo sapiens) (UniProt P00519); assay: Inhibition of full length ABL (unknown origin) assessed as residual activity at 100 uM by ADP-Glo bioluminescence assay relative to control relative to control; how it was run: as §2
Chain of Tyrosine-protein kinase ABL1 (Homo sapiens) (P00519 whole entry, the tested form may be a part): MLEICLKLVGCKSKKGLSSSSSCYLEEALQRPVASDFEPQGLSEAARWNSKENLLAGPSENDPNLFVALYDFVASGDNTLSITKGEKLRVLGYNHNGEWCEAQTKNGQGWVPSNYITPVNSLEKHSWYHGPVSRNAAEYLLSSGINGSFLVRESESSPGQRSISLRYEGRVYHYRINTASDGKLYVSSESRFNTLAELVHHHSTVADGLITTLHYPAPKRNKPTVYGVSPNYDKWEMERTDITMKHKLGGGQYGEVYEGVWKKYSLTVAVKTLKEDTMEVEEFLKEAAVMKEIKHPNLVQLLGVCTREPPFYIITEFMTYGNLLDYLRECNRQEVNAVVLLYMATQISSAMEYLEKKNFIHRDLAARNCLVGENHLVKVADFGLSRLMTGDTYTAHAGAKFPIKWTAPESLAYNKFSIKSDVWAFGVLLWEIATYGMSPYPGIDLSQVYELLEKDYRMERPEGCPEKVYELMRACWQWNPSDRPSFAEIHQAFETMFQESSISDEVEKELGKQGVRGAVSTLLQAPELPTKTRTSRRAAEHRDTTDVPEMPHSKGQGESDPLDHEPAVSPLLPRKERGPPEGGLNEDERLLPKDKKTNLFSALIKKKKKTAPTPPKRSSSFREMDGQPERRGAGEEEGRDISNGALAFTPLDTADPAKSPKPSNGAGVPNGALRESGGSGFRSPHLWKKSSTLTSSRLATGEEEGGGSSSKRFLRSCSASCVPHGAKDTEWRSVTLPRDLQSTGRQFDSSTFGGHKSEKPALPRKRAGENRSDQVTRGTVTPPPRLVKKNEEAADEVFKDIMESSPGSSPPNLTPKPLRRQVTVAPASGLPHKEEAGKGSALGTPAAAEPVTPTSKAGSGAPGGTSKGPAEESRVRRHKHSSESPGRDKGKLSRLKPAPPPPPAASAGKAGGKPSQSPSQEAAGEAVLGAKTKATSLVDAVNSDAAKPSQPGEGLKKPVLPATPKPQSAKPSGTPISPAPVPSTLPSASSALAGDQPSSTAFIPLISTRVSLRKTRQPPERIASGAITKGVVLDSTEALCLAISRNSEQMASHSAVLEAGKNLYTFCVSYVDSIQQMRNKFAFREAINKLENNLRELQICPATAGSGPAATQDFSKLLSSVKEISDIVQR

[19] = target: Receptor-type tyrosine-protein kinase FLT3 (Homo sapiens) (UniProt P36888); assay: Inhibition of recombinant human N-terminal GST-tagged FLT3 (571 to 993 residues) expressed in baculovirus infected sf9 cells assessed as residual activity using myelin basic protein as substrate at 100 uM by ADP-Glo bioluminescence assay relative to control relative to control; how it was run: as §2
Chain of Receptor-type tyrosine-protein kinase FLT3 (Homo sapiens) (P36888 whole entry, the tested form may be a part): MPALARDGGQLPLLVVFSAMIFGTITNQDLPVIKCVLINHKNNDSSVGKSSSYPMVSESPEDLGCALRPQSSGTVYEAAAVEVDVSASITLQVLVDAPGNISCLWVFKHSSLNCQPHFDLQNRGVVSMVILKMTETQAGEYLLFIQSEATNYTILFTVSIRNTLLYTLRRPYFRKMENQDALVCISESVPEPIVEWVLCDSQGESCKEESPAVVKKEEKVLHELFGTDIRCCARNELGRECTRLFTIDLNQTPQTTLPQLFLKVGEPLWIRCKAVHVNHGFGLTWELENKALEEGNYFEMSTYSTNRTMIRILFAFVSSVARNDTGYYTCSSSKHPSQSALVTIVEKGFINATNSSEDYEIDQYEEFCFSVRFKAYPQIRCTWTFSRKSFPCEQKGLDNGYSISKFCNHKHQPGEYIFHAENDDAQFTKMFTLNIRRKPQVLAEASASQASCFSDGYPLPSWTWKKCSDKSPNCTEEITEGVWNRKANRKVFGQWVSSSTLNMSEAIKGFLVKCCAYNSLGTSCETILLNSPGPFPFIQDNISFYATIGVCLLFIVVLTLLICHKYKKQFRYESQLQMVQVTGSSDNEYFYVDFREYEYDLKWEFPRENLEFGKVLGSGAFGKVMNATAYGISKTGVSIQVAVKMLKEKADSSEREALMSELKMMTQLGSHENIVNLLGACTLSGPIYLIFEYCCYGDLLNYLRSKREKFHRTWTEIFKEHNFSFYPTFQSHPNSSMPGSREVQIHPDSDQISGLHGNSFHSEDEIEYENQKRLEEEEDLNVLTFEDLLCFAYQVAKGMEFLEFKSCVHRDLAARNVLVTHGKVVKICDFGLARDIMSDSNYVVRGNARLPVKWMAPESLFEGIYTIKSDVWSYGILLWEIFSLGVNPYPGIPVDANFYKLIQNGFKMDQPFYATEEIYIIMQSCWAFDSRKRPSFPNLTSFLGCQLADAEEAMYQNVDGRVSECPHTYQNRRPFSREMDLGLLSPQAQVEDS

[20] = target: CDK9/cyclin T1 (Homo sapiens) (UniProt O60563+P50750); assay: Inhibition of CDK9/cyclin T1 (unknown origin) assessed as residual activity at 100 uM by ADP-Glo bioluminescence assay relative to control relative to control; type: protein-complex assay; how it was run: as §2
[21] = target: CDK9/Cyclin K (Homo sapiens) (UniProt P50750+O75909); assay: Inhibition of full-length recombinant human N-terminal GST-tagged CDK9/cyclin K expressed in baculovirus infected sf9 cells assessed as residual activity at 100 uM using KTFCGTPEYLAPEVRREPRILSEEEQEMFRDFDYIADWC as substrate by ADP-Glo bioluminescence assay relative to control relative to control; how it was run: as §2
[22] = target: CDK6/cyclin D1 (Homo sapiens) (UniProt P24385+Q00534); assay: Inhibition of CDK6/cyclin D1 (unknown origin) assessed as residual activity at 100 uM by ADP-Glo bioluminescence assay relative to control relative to control; type: protein-complex assay; how it was run: as §2
[23] = test system: Cystic fibrosis transmembrane conductance regulator (Homo sapiens), P13569 [F508del]; assay: Corrector activity at CFTR F508 deletion mutant (unknown origin) expressed in HEK293 cells assessed as increase in steady-state level of F508 deletion mutant at plasma membrane at 10 uM preincubated for 24 hrs followed by compound washout by pHTomato dye based fluorescence imaging method; type: cell-based
Chain of Cystic fibrosis transmembrane conductance regulator (Homo sapiens), P13569 [F508del] (P13569 as listed by the source): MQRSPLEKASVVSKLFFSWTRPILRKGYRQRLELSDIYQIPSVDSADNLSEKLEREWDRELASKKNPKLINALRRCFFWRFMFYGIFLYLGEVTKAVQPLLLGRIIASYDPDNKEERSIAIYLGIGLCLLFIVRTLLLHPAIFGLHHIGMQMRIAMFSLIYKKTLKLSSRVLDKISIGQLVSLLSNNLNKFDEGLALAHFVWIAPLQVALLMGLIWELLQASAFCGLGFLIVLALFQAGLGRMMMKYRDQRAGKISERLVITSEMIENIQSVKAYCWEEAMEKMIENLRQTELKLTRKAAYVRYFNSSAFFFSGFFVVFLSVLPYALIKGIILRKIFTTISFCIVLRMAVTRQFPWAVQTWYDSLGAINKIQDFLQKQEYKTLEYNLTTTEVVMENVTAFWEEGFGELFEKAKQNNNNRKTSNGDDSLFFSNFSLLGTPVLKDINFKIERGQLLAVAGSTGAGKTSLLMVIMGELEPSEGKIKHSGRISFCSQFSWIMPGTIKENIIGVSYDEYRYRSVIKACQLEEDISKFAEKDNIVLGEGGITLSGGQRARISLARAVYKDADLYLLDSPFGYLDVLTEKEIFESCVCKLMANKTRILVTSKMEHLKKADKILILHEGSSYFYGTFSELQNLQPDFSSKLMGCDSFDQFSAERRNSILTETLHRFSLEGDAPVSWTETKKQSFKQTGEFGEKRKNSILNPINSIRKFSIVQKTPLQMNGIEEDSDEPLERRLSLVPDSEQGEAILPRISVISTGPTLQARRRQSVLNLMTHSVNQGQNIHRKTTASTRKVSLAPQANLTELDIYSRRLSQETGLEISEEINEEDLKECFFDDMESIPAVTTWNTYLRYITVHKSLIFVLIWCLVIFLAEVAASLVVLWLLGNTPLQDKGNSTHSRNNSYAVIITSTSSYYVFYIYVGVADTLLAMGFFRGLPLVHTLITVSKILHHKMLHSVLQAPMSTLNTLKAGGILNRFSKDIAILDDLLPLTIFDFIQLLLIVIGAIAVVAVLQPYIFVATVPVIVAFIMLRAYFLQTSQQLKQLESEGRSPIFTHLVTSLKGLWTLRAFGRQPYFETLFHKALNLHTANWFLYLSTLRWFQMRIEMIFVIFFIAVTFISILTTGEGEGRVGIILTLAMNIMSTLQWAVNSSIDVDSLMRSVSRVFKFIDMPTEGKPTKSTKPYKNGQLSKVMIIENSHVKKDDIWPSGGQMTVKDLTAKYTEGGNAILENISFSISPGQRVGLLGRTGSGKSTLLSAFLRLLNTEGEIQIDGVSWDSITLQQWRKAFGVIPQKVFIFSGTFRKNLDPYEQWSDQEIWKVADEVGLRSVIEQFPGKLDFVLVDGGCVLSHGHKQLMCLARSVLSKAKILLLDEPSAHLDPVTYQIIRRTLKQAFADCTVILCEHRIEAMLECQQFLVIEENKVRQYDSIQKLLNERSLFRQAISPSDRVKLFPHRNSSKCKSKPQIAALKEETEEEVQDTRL
How it was run: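 HEK293 cells were transiently transfected (Lipofectamine 2000) with F508del-CFTR-pHTomato plus co-expressed soluble eGFP, then kept 24 h at 37 °C. Next, 24 h at 30 °C with 10 μM drug. Imaging in pH 7.4 HEPES buffer, then extracellular pH shifted to ~6.5 (MES) and ~8.8 (Tris). The eGFP-normalized fluorescence rise (ΔF) estimates membrane CFTR.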

[24] = test system: Cystic fibrosis transmembrane conductance regulator (Homo sapiens), P13569 [F508del]; assay: Potentiator activity at CFTR F508 deletion mutant (unknown origin) expressed in HEK293 cells assessed as increase in aninon permeability at 10 uM […] by YFP probe based imaging method; type: cell-based

## CC(=O)c1cccc(Nc2nc(-c3sc(NC(=O)OC(C)(C)C)nc3C)cs2)c1
[1]
  EC50: 3.58 µM
[2]
  Activity: 69%
[3]
  EC50: 1.17 µM
[4]
  EC50: < 1.39 µM
[5]
  EC50: 0.97 µM
[6]
  EC50: < 1.39 µM
[7]
  CC50: 42.3 µM
[8]
  selectivity ratio: 71.1
[9]
  EC50: 2.74 µM
[10]
  EC50: 2.93 µM
[11]
  EC50: > 232 µM
[12]
  Activity: 64%
[13]
  Activity: 32%
[14]
  Activity: 79%
[15]
  Activity: 100%
[16]
  Activity: 82%
[17]
  Activity: 88%
[18]
  Activity: 53%
[19]
  Activity: 59%
[20]
  Activity: 57%
[21]
  Activity: 49%
[22]
  Activity: 25%
[23]
  Activity: Active
[24]
  Activity: inactive
